Results: ChEMBL document CHEMBL1141901, “1-Aryl-4,6-diamino-1,2-dihydrotriazine as antimalarial agent: a new synthetic route” (Bioorg Med Chem Lett, 2005)
pIC50: −log10 of the molar value.

Tests used:
[1] = Inhibitory concentration against Plasmodium falciparum
[2] = Inhibitory concentration against cycloguanil sensitive Plasmodium falciparum FJB-D9; type: functional
Method in brief: (§1)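 P. falciparum field isolates (collected from patients, 1990) grown in RPMI 1640 lacking p-aminobenzoic acid and folic acid, with 25 mM HEPES, bicarbonate and 10% human AB+ serum. Compounds tested over 0.0005–100 range, 30 h at 37 °C in candle jar. Schizonts (≥8 nuclei) per 200 asexual parasites counted microscopically in duplicate wells. Inhibition as (1 − Nt/Nc)×100. IC50/IC90 taken from these values.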

Plasmodium falciparum [3] = assay: Inhibitory concentration sensitive Plasmodium falciparum FJB-D9; type: functional
Method in brief: as §1

Plasmodium falciparum [4] = assay: Inhibitory concentration against Plasmodium falciparum

pIC50 [1] | pIC50 [2] | IC90 (Plasmodium falciparum [3]) | IC90 (Plasmodium falciparum [4]) | Compound
4.28 | 4.09 |  |  | NC1=NC(c2ccccc2)N(c2ccccn2)C(N)=N1 (stereo unspecified)
3.30 | 3.23 |  |  | Cc1ccc(N2CN=C(N)N=C2N)cc1
4.83 | 4.76 | 47.6 µM | 49.5 µM | NC1=NCN(c2ccc(F)c(Cl)c2)C(N)=N1
8.30 | 8.80 | 0.006 µM | 0.028 µM | CCc1nc(N)nc(N)c1-c1ccc(Cl)cc1 [PYRIMETHAMINE]
4.09 | 4.06 |  |  | NC1=NC(c2ccccc2)N(c2ccc(F)c(Cl)c2)C(N)=N1 (stereo unspecified)
3.20 | 3.21 |  |  | NC1=NCN(c2ccccn2)C(N)=N1
